Paper PMC11238050 (Research and Practice in Thrombosis and Haemostasis, 2024)
Read-outs that look alike come from different tables or passages of the source.

Tests used:
[1] = test system: thrombus formation in mouse cremaster arterioles; experiment: Laser-injury intravital microscopy thrombosis model; settings: 0.010 mM final in vivo SAB concentration, jugular vein injection
In short: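 Mice received fluorescently labelled anti-GPIb antibody (1 µg/g) through a jugular vein cannula before injury. Test compound was injected via the jugular cannula to a 0.010 mM final in vivo level, calculated from body weight (80 µL/g blood volume). Multiple cremaster arteriole injuries were made with a pulsed nitrogen dye laser. Thrombus formation was imaged by intravital microscopy and quantified as platelet MFI.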

thrombin [2] = target: T1, thrombin (Homo sapiens, UniProt P00734); experiment: Intrinsic fluorescence spectrophotometry binding, thrombin; settings: after 24 hours at room temperature
[3] = test system: human platelet thrombus formation; experiment: Collagen-coated perfusion chamber analysis; assay type: cell-based; settings: 0.32 mM SAB
In short: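 Heparinised (5 U/mL) human whole blood was labelled with 1 μM DiOC6 for 20 min at 37 °C, then incubated with test compound or PBS for 10 min. It was perfused over a collagen-coated glass chamber for 3 min at 1800 or 300 s^−1. Platelet adhesion was recorded by fluorescence microscopy during perfusion, and thrombus mean fluorescence intensity was quantified.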

human blood coagulation = experiment: Thromboelastography; settings: 0.3 mM SAB
In short: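 Thromboelastography used citrated (3.2%) whole blood from healthy human donors, treated with test compound (0.3 mM) or an equal volume of PBS. Samples were recalcified with 0.2 M CaCl2 stock and analysed on a TEG analyser.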

[4] = test system: human platelet-poor plasma coagulation; experiment: Prothrombin time and activated partial thromboplastin time measurement; settings: 0.6 mM SAB, human cell-free plasma
In short: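 Human platelet-poor plasma was tested in a steel-ball coagulometer. For PT, RecombiPlasTin 2G and its diluent stood 20 min at room temperature, were mixed 1:1 and warmed 5 min at 37 °C, then added to plasma (2:1 v/v). For aPTT, SynthASil was incubated 2 min at 37 °C, then 20 mM CaCl2 was added. Both end-points were time to solid gel.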

[5] = test system: platelets (gel-filtered / PRP); experiment: Collagen- and ADP-induced platelet aggregation; assay type: cell-based, human
In short: (§1)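 Human platelets in PRP or PIPES buffer, adjusted to 3.0 × 10^8/mL and preincubated 10 min at 37 °C with test compound in PBS (pH 7.4; 0.1–0.3 mM) or PBS alone. Agonists were bovine thrombin 0.02 U/mL, collagen 5 μg/mL or ADP 20 μM. Light-transmission aggregometry was run at 37 °C with stirring at 1000 rpm and recorded for at least 8 min.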

human platelet = assay type: cell-based
lysozyme [6] = experiment: Intrinsic fluorescence spectrophotometry binding, lysozyme control; settings: SAB titrated with lysozyme 0 to 95.6 μM, 20 °C
In short: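 Intrinsic fluorescence of test compound (27.2 ± 0.4 μM) in PBS, 20 °C, titrated with lysozyme 0–95.6 μM; blank PBS titrated separately. Excitation 382 nm, emission peak ~498 nm, with inner-filter correction. Integrated emission was averaged, normalised and plotted against protein concentration, then fitted to a binding model for apparent Kd. Four trials.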

human blood clot = experiment: Whole blood clot formation assay; settings: 0.3 mM SAB
In short: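 Blood was diluted 3-fold and treated with test compound (0.3 mM final, in PBS) or blank PBS. It was recalcified with 1 mM CaCl2 plus 2 U/mL thrombin and incubated 90 min at 37 °C. Clots were removed from the serum, and dry weight was measured after 24 h at room temperature (20 °C).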

[7] = test system: carotid artery thrombosis; experiment: Ferric chloride carotid artery thrombosis model; assay type: in vivo, C57BL/6J mice; settings: 15 mpk SAB via tail vein at 50% flow reduction, 10% ferric chloride
In short: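 Isoflurane-anaesthetised C57BL/6J mice (>8 weeks, 20–35 g) had filter paper soaked in 10% FeCl3 applied to the carotid adventitia for 180 s. The vessel was rinsed with warm saline. Doppler flow probe recorded flow for 30 min. At 50% flow reduction, test compound (15 mpk, ~0.3 mM blood level) or saline was given via the tail vein. Flow recovery and occlusion time were recorded.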

[8] = test system: Human gel-filtered platelet; experiment: Thrombin-induced platelet aggregation assay; assay type: cell-based; settings: […] SAB, 0.02 U/mL thrombin
In short: as §1

lysozyme [9] = experiment: Isothermal titration calorimetry, lysozyme control; assay type: binding; settings: 20 μM lysozyme, 0.312 mM SAB titrant, 20 °C, PBS pH 7.4
In short: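 ITC at 20 °C in PBS pH 7.4 was run with 20 μM lysozyme in the cell and test compound (0.312 mM) as titrant. Protocol: 60 s initial delay, 2 µL purge injection, then 34 injections of 8 µL every 300 s. The first point was discarded, and data were corrected for heat of dilution from titrant-into-buffer runs.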

thrombin [10] = target: T1, thrombin; experiment: Isothermal titration calorimetry, thrombin; assay type: binding; settings: ITC, 20 °C, PBS pH 7.4
[11] = Stability of SAB in solution on storage and freeze-thaw; assay type: physicochemical; settings: inhibitory function for platelet aggregation
[12] = test system: cell-free human blood plasma coagulation; experiment: Clot turbidity assay; settings: read-out: EC50, delay of cell-free human blood plasma coagulation; clot turbidity at 405 nm, 37 °C, 0.1 U/mL thrombin
[13] = flow cytometry, human platelets
[14] = flow cytometry, thrombin-stimulated human platelets

Salvianolic acid B [SAB]
reduction of thrombus formation in mouse cremaster vessels (platelet MFI) [1]: approximately 65% ± 5% | decrease in the SAB-thrombin complex signal (thrombin [2]): less than 3% | human platelet thrombus formation, venous shear rate ([3]; 300 s^−1, collagen-coated chamber): significantly inhibited | human platelet thrombus formation, arterial shear rate ([3]; 1800 s^−1, collagen-coated chamber): significantly inhibited | initiation of human blood coagulation (R-time) in TEG (human blood coagulation): significantly prolonged | activated partial thromboplastin time (aPTT) [4]: prolonged | prothrombin time (PT) [4]: prolonged | ADP-induced platelet aggregation ([5]; PRP, 20 μM ADP): attenuated | collagen-induced platelet aggregation ([5]; gel-filtered platelets, 5 μg/mL collagen): attenuated | thrombin-induced platelet surface expression of Ricinus communis agglutinin-1 (RCA-1) (human platelet): significantly reduced | thrombin-induced platelet surface expression of P-selectin (human platelet; [13]): significantly reduced | thrombin-induced platelet surface expression of annexin-V (human platelet; [13]): significantly reduced | binding of PAC-1 monoclonal antibody (αIIbβ3 integrin activation) (human platelet; [14]): significantly decreased | binding of fibrinogen (αIIbβ3 integrin activation) (human platelet; [14]): significantly decreased | binding to lysozyme (fluorescence) (lysozyme [6]): no direct interactions | dry weight of the human blood clot (human blood clot): significantly reduced | carotid blood flow [7]: rescued | vessel occlusion (time) [7]: prolonged | platelet aggregation [8]: completely abolished | binding to lysozyme (ITC) (lysozyme [9]): no interaction | Hill coefficient nH (thrombin [10]): 1.1 | ΔH1 (thrombin [10]): 18 ± 1 kcal/mol | ΔH2 (thrombin [10]): 180 ± 6 kcal/mol | −TΔS1 (thrombin [10]): -27 ± 1 kcal/mol | −TΔS2 (thrombin [10]): -185 ± 12 kcal/mol | Kd (thrombin [10]; read-out: Kd1): 0.62 ± 0.08 µM | Kd (thrombin [10]; read-out: dissociation constant Kd2 (weak binding site)): 37 ± 4 µM | effect of prolonged storage in solution and repeated freeze-thaw cycles on SAB [11]: decreased SAB inhibitory function | EC50 [12]: 62 ± 70 µM
